Assay outcomes as filed in PubChem.
PG9 Ab binder: small molecules binding HIV-1 gp120 antibody PG9 | TR-FRET gp120-PG9 antibody binding | inhibition, % at 6.7 µM | 360,000 tested, 0.43% active | AID 624416; in the data active = inhibition above about 8.5%
Rin1-Abl PPI inh: blocks binding of human Rin1 to Abl | TR-FRET Rin1/Abl binding, biochemical | 360,000 tested, 0.4% active | inhibition, % at 7.35 µM; in the data active = inhibition above about 5%, passing the limit was not always enough
Tb MetRS inh: Trypanosoma brucei MetRS inhibition | 360,000 tested, 0.4% active | inhibition, % at 11.9 µM | AID 624268 | purified T. brucei MetRS, ATP depletion, Kinase-Glo luminescence;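 active = inhibition above a per-plate cutoff of the control wells' mean inhibition plus 3 SD, cut at about 5.5% in these data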;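 note: 0% = DMSO wells median and 100% = median of wells with control inhibitor compound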
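Dosing: 11.9 µM single point; system: parasite MetRS enzyme; technique: luminescence of leftover ATP; times: 15 min enzyme-compound preincubation, 2 h reaction, 10 min detection, 25 °C; replicates: each compound tested once; read-out basis: percent inhibition relative to median high and low control wells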
NR1D1 modulator: modulators of human Rev-erb alpha DNA binding; Rev-erbα–FITC-DNA binding, fluorescence polarization, 90 min; activity, % at 10 µM; 370,000 tested, 0.79% active;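 active = activity above about 14%, limit read from the data; passing the limit was not always enough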;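 note: 0% = DMSO wells with 35 nM protein and 100% = DMSO wells with 750 nM protein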
PG9 bind confirm: confirmation of small molecules binding HIV-1 gp120 antibody PG9; shares compounds with PG9 Ab binder; 1,500 tested, 90% active; TR-FRET PG9 antibody binding, biochemical; inhibition, % at 6.7 µM; AID 651571; in the data active = inhibition above about 9%
PGV04 counter: counter-screen for PG9 binders: binding control antibody PGV04. 1,500 tested, 95% active. shares compounds with PG9 Ab binder. TR-FRET PGV04 antibody-gp120 binding, biochemical. inhibition, % at 6.7 µM; in the data active = inhibition above about 9.5%
PG9 binder DR: PG9 antibody binding, dose response; shares compounds with PG9 Ab binder; TR-FRET PG9 antibody-gp120 binding inhibition; 95 tested, under 10 active; IC50, µM; AID 651848; in the data active = IC50 below about 10 µM
PGV04 binding DR: binds control antibody PGV04 in PG9 counter-screen; IC50, µM; shares compounds with PG9 Ab binder; AID 651937; 95 tested, 20% active; TR-FRET binding to control antibody PGV04
PG126 DR counter: PG126 binding, dose response counter-screen; shares compounds with PG9 Ab binder; IC50, µM; TR-FRET binding to antibody PG126, counterscreen; 95 tested, 20% active
Numbers without * were called inactive; i = inactive; / = no result given. Hits are enriched below; roughly 1.8% of the tested compounds scored in any of these assays. Cut-off read from the data, not from the text of the source, unless noted: active = IC50 below about 9 µM; inactive = the rest.

SMILES	PG9 Ab binder	Rin1-Abl PPI inh	Tb MetRS inh	NR1D1 modulator	PG9 bind confirm	PGV04 counter	others
Cc1nc2ccccc2nc1CSc1nncs1	9.8*	-6.3	1.2	-1.3	5.7	6.5
COc1ccc(NS(=O)(=O)c2cccc(C(=O)N3CCN(Cc4ccc5c(c4)OCO5)CC3)c2)cc1	0.1	-2.0	0.0	3.8	/	/
Cn1c(=O)c2cc(NC(=S)NCc3ccccc3F)ccc2n1Cc1ccccc1	-1.2	-3.4	0.7	-7.0	/	/
Clc1ncnc2[nH]ccc12	0.8	2.2	-0.4	-5.5	/	/
C[C@H]1[C@@H]2C[C@@]3(O[C@H](c4ccccn4)N=C3C[C@@H]1c1ccccc1)N(Cc1ccncc1)C2=O	-0.4	/	/	-2.2	/	/
COC(=O)[C@@]12CCCCC3=C1N(CCC3)C(=O)[C@H]2CC(=O)NCc1ccccc1	/	/	/	3.5	/	/
CCc1c(C)nc2ccc(Br)cc2c1SCCC#N	11.2*	-27.0	0.0	5.1	13.3*	19.7*
CCOc1ccccc1N1CC(C(=O)Nc2ccc(S(=O)(=O)N3CCCCC3)cc2)CC1=O (configuration not stated)	-1.9	0.6	-0.3	3.0	/	/
Cc1nc(SCC(=O)Nc2cc(C(N)=O)cc(C(N)=O)c2)c2c(C)c(C)sc2n1	10.9*	-10.0	1.2	8.1	17.6*	36.5*
CC(=O)Nc1ccc(S(=O)(=O)Nc2nc3ccccc3nc2-n2ccc(=NC(=O)c3ccc(F)cc3)cc2)cc1	41.5*	1.1	-0.5	9.3	50.2*	80.7*
COc1cc(OC)cc(C(=O)NC2CCSC2=O)c1 (configuration not stated)	15.5*	-2.7	-1.3	-1.6	3.6	38.8*
COc1cccc(C2(O)CCN(C(=O)C(C)C)CC2)c1	-0.6	-2.9	0.1	0.0	/	/
Cc1ccc(NC(=O)CCC(=O)N/N=C/c2cccs2)cc1C	0.3	-0.7	0.8	4.8	/	/
O=C(C1=C(O)C(=O)N(CC2CCCO2)C1c1ccccc1[N+](=O)[O-])c1ccco1 (configuration not stated)	0.3	-2.3	-0.1	-0.2	/	/
CC(C)C/C=C1\CCc2c([nH]c3ccccc23)C1=O	-2.0	-3.9	3.6	4.9	/	/
Cc1cccc(-c2nnc(NC(=O)c3ccc(N4C(=O)CCC4=O)cc3)s2)c1	17.5*	-7.0	-0.3	7.5	4.1	11.8*
COc1ccc(C)cc1NC(=O)COC(=O)c1ccc2c(c1)OCCO2	2.5	1.4	0.1	-3.2	/	/
O=C(CSc1nc2nc(-c3cccs3)cc(C(F)(F)F)c2c(=O)[nH]1)Nc1ccc(F)c(F)c1	16.8*	-0.5	0.1	-7.0	20.0*	27.7*
CCOc1ccc(/C(O)=C2/C(=O)C(=O)N(c3ccccn3)C2c2ccc(C)cc2)c(C)c1 (configuration not stated)	19.8*	-14.0	-0.4	3.6	20.5*	27.9*
O=c1[nH]c(CSc2nnc(-c3ccccc3)n2-c2ccccc2)nc2ccccc12	-1.6	3.7	-0.9	-0.9	/	/
Cc1sc2nc(SCC(=O)Nc3ccccc3F)[nH]c(=O)c2c1C	8.7*	-0.7	0.2	10.9	20.5*	34.2*
COC(=O)[C@@]12C[C@@H](CC(=O)N3CCOCC3)C(=O)N(CCc3ccc(OC)c(OC)c3)C1=CCC(C)(C)C2	-0.1	/	-0.6	1.7	/	/
CN(C)C(=O)CSc1cnc2ccccc2n1	1.0	1.4	-0.6	-6.2	/	/
CCOc1ccc2[nH]cc(S(=O)(=O)c3ccc(F)cc3)c(=O)c2c1	-0.6	1.9	1.1	2.7	/	/
Cc1ccc(/C=C/c2nc3ccccc3c(=O)[nH]2)cc1	31.2*	-1.6	-0.1	2.4	39.9*	46.8*
SMILES	PG9 Ab binder	Rin1-Abl PPI inh	Tb MetRS inh	NR1D1 modulator	PG9 bind confirm	PGV04 counter	others
CC(=O)OCC(=O)[C@@]1(O)[C@@H](C)CC2C3CCC4=CC(=O)C=C[C@]4(C)[C@@]3(F)[C@@H](O)C[C@@]21C (some centres not stated)	/	/	/	-10.0	/	/
COC(=O)c1cc2n3ccccc3c(C)c(-c3ccccc3)c-2c1C(=O)OC	20.6*	-17.7	-0.5	3.5	29.2*	39.3*
COc1cccc(OC)c1C(=O)Nc1ccc(C(=O)NCc2ccccc2)cc1	9.6*	1.9	0.3	-3.5	12.2*	16.8*
CCCCc1nc2sc3c(SCC(=O)NCc4ccco4)ncnc3c2c2c1CCC2	83.8*	-138.0	-0.3	6.4	86.6*	82.4*	PG9 binder DR=3.28*;PGV04 binding DR=1.55*;PG126 DR counter=1.72*
CCCNC(=O)Cc1c(OC)ccc2cc(Br)ccc12	11.0*	-8.5	-0.2	8.0	23.7*	30.7*
COc1ccc(N2CCN(C(=O)Cn3c(=O)[nH]c4ccccc4c3=O)CC2)cc1	-0.6	/	/	0.2	/	/
C[C@]12CCC3c4ccc(O)cc4CCC3C1CC[C@@H]2O (some centres not stated)	/	/	/	-0.7	/	/
Cc1ccc(NC(=O)CNC(=O)c2sc3ccccc3c2Cl)nc1	15.0*	-10.5	-0.2	13.7	13.3*	27.9*
CCOc1ccc(/C(O)=C2/C(=O)C(=O)N(c3ccccn3)C2c2ccc(Cl)cc2)c(C)c1 (configuration not stated)	11.4*	-5.0	1.2	1.9	12.7*	19.1*
Cc1ccc(C(=O)Nc2nnc(NC(=S)Nc3ccccc3)s2)cc1	12.0*	-4.4	-0.2	14.2	16.4*	20.2*
Cc1ccc(Cn2c(C3CCCN3c3nc(-c4cc(Cl)c(N)c(Cl)c4)cs3)nc3cc(Cl)c(Cl)cc32)cc1 (configuration not stated)	9.7*	0.3	-0.3	-4.2	13.9*	22.4*
CC(=O)c1cccc(Nc2ncnc3ccc(Br)cc23)c1	-0.4	-0.8	0.3	-1.2	/	/
O=C(CNS(=O)(=O)c1cc2ccccc2s1)N1CCN(c2ccccn2)CC1	/	/	/	6.4	/	/
Nc1cc(=O)n(Cc2ccco2)c(=S)[nH]1	0.2	1.9	0.3	1.5	/	/
Cc1ccc(C)c(NC(=O)CN(C)C(=O)c2cc3c(s2)CCCCC3)c1	10.8*	-0.4	-0.6	2.5	16.3*	21.9*
C[C@@H]1CN([C@@H](C)CO)C(=O)c2ccccc2-c2ccccc2CO[C@@H]1CN(C)Cc1ccc(Cl)c(Cl)c1	-0.2	/	/	7.7	/	/
O=C(N=c1ccn(-c2nc3ccccc3nc2NS(=O)(=O)c2ccccc2)cc1)c1ccccc1Cl	-0.1	-5.4	-0.2	7.1	/	/
Cc1nc2ccccc2nc1SCC(=O)N1CCC(C)CC1	37.5*	-26.1	0.4	3.3	33.7*	41.6*
